Series [1] in a line: Lipophilicity, log D of compound at pH 7.4. The conditions noted are these: buffer. It is filed as physicochemical.
Series [2] is described as follows: Apparent permeability in dog MDCK2 cells at pH 7.4. The format is ADME, cell-based, Canis lupus familiaris, MDCK-II. Conditions: MDCK. Summed up:
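Passive permeability across MDCK-II cells; mean apparent permeability reported.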

The nature of series [3]: Oral bioavailability in Sprague-Dawley rat at 3 mg/kg. Conditions: in vivo. It is filed as ADME, organism-based. Summed up:
(§1)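 Sprague-Dawley rats dosed orally at 3 mg/kg, with intravenous reference at 1 mg/kg.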

Series [4] in a line: Intrinsic clearance in human liver microsome. Conditions: liver microsomes, read-out: CLH. It is filed as ADME. A general note: Liver microsomes are a subcellular fraction often used to study metabolism.
Series [5] can be described thus: Aqueous solubility of compound in pH 6.5 buffer. It is filed as physicochemical. The essentials: (§2)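 Solubility measured on crystalline material at pH 6.5 and pH 2.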
Series [6] can be described thus: Aqueous solubility of compound in pH 2 buffer. It is filed as physicochemical. Summed up:
as §2

Series [7] can be described thus: AUC infinity in Sprague-Dawley rat at 3 mg/kg, po. It is filed as ADME, organism-based. Further details: dose 3 mg/kg, route oral, time infinity. Conditions: in vivo. Summed up:
as §1

Series [8] is described as follows: Half life in Sprague-Dawley rat at 1 mg/kg, iv. Conditions: in vivo. It is filed as ADME, organism-based.
Series [9] can be described thus: Volume of distribution in Sprague-Dawley rat at 1 mg/kg, iv. The format is ADME, organism-based. The conditions noted are these: in vivo.
Series [10] is described as follows: Cmax in Sprague-Dawley rat at 3 mg/kg, po. Further details: dose 3 mg/kg, route oral. The format is ADME, organism-based. The conditions noted are these: in vivo. The essentials:
as §1

A short description of series [11]: Clearance in Sprague-Dawley rat plasma at 1 mg/kg, iv. It is filed as ADME, organism-based.
A short description of series [12]: Intrinsic clearance in human hepatocytes per million cells. Conditions: read-out: CLH. The format is ADME, cell-based, Hepatocyte.

Each structure is given as a SMILES string. Values after ≈ are worked out from the molar mass of the structure shown. Where only a bound is given, the exact number is not on record here.

Usually logD stands for lipophilicity at a set pH, counting ionised and neutral species. A word on the Papp: it is a coefficient for how fast a substance crosses the barrier. One may read the bioavailability as dose-corrected exposure relative to a reference, in per cent. Broadly, the solubility is how much of the substance goes into solution per volume. A lower solubility goes with little dissolved substance. What is called AUC(0-inf) is the area under the concentration-time curve extrapolated to infinity. A higher AUC(0-inf) goes with more exposure. What is called half-life is the time in which the quantity being followed falls by half. Higher therefore signals slow loss. One may read the Vd as a proportionality between amount in the body and measured concentration, not a real space. A high value points to wide distribution into tissue. As a reminder, the Cmax is the maximum level reached in the sampled fluid or tissue. By clearance is commonly meant the rate of elimination divided by the concentration. A higher clearance goes with efficient removal.

On to `C[C@@H]1[C@@H]2CN(c3nc(Nc4cnn(C)c4)ncc3F)C[C@]12NC(=O)[C@@H]1C[C@H]1C#N`, for which the logD in series [1] amounted to 2.35. Also, in series [2], the Papp came to 12.9 ×10⁻⁶ cm/s.
For `C[C@@H]1[C@@H]2CN(c3nc(Nc4cnn(C)c4)ncc3F)C[C@]12NC(=O)[C@H]1CC1(F)F`, in series [1], the logD stood at 2.92.
Still for that read-out and setting: in the case of `O=C(N[C@]12C[C@H]1CN(c1nc(Nc3cnn(CCO)c3)ncc1F)C2)C1CC1` it was 1.75.
In turn, `C[C@@H]1[C@@H]2CN(c3nc(Nc4cnn(C)c4)ncc3F)C[C@]12NC(=O)[C@@H]1CC1(F)F` displayed a bioavailability in [3] of 54%. The logD in series [1] amounted to 2.65. Further, the microsomal CLint in series [4] was less than 8 µL/min/mg. Further, the solubility in series [5] is 140 µg/mL (≈ 344 µM); in series [6], greater than 15000 µg/mL. This compound also registered an AUC(0-inf) in series [7] of 2030 ng·h/mL. Further, the Papp in series [2] amounted to 17 ×10⁻⁶ cm/s. In addition, the half-life in [8] is 1.4 h. This compound also showed a Vd in series [9] of 1.2 L/kg. The compound also returned a Cmax in [10] of 614 ng/mL. In series [11], this compound had a clearance of 13 mL/min/kg. Further, the hepatocyte CLint in [12] stood at 3.45 µL/min/1e6 cells.
For the compound `C[C@@H]1[C@@H]2CN(c3nc(Nc4cnn(CCO)c4)ncc3F)C[C@]12NC(=O)[C@H]1C[C@@H]1C#N`, the logD in series [1] worked out at 1.75. Also, the Papp in series [2] is 1.2 ×10⁻⁶ cm/s.
The compound `CCNC(=O)c1ccc(Nc2nccc(N3CC4CCC(C3)N4C(=O)C3CC3)n2)cc1` displayed a logD in series [1] of 1.8.
Take `N#C[C@H]1C[C@@H]1C(=O)N[C@@]12C[C@@H]1CN(c1nc(Nc3cnn(CCO)c3)ncc1F)C2`: in series [1], the logD was 1.43.
Same read-out and setting: the same measure for `O=C(C1CC1)N1C2CCC1CN(c1nc(Nc3cnn(CCO)c3)ncc1F)C2`: 1.8.
In series [1], `O=C(N[C@@]12C[C@@H]1CN(c1nc(Nc3cnn(CCO)c3)ncc1F)C2)C1CC1` came in with a logD of 1.74. The logD values of the last two compounds are within 0.2 log units of each other.
In turn, `N#C[C@@H]1C[C@H]1C(=O)N[C@@]12C[C@@H]1CN(c1nc(Nc3cnn(CCO)c3)ncc1F)C2` had a logD in series [1] of 1.4.
Still for that read-out and setting: the same measure for `C[C@@H]1[C@@H]2CN(c3nc(Nc4cnn(CCO)c4)ncc3F)C[C@]12NC(=O)[C@@H]1C[C@H]1C#N`: 1.71; for `CCNC(=O)c1ccc(Nc2nccc(N3CC4CC(C3)N4C(=O)C3CC3)n2)cc1`: 1.7.
In turn, `C[C@@H]1[C@@H]2CN(c3nc(Nc4cnn(CCO)c4)ncc3F)C[C@]12NC(=O)C1CC1` displayed a logD in series [1] of 2.1.
In series [1], `C[C@@H]1[C@@H]2CN(c3nc(Nc4cnn(C)c4)ncc3F)C[C@]12NC(=O)[C@H]1C[C@@H]1C#N` gave a logD of 2.32. Besides, the Papp in series [2] worked out at 13.8 ×10⁻⁶ cm/s.

The values are drawn from ChEMBL document CHEMBL4619733, “Design and optimization of a series of 4-(3-azabicyclo[3.1.0]hexan-3-yl)pyrimidin-2-amines: Dual inhibitors of TYK2 and JAK1” (Bioorg Med Chem, 2020).
